ChEMBL document CHEMBL1949545, “Synthesis and evaluation of malonate-based inhibitors of phosphosugar-metabolizing enzymes: class II fructose-1,6-bis-phosphate aldolases, type I phosphomannose isomerase, and phosphoglucose isomerase” (Bioorg Med Chem, 2012)
The source made the active and inactive calls. The rule behind the calls is not given here.

What was measured:
[1] = Inhibition of yeast PGI; set-up: species or system Saccharomyces cerevisiae
[2] = Inhibition of Escherichia coli PMI
[3] = molecular target: T1, Fructose-bisphosphate aldolase A (Oryctolagus cuniculus, UniProt P00883); experiment: Inhibition of rabbit muscle FBA-1
T1 sequence (P00883 whole entry): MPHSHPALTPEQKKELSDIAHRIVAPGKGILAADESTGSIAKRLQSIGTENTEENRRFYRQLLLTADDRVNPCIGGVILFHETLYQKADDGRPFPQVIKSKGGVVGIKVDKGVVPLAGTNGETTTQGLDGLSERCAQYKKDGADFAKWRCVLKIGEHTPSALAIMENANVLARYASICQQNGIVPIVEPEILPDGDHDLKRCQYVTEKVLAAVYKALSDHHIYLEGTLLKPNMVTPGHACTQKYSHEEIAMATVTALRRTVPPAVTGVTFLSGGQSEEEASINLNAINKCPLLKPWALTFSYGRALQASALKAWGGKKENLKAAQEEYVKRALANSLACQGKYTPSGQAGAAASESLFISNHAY

[4] = Inhibition of Candida albicans FBA-2
[5] = Inhibition of Helicobacter pylori FBA-2
[6] = Inhibition of Mycobacterium tuberculosis FBA-2
[7] = Inhibition of Yersinia pestis FBA-2
[8] = tested on: Mycobacterium tuberculosis; experiment: Antimicrobial activity against Mycobacterium tuberculosis at 1 mM; type: functional, organism-based
[9] = tested on: Yersinia pestis; experiment: Antimicrobial activity against Yersinia pestis at 1 mM; type: functional, organism-based
[10] = tested on: Candida albicans; experiment: Antimicrobial activity against Candida albicans at 1 mM; type: functional, organism-based
How it was run: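 Growth inhibition was tested in cultivated microbial cultures at concentrations up to 1 mM.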

Structure (SMILES)	IC50 [1] [µM]	Ki [2] [µM]	IC50 [2] [µM]	Ki [3] [µM]	Ki [4] [µM]	Ki [5] [µM]	Ki [6] [µM]	Ki [7] [µM]	Activity [8]	Activity [9]	Activity [10]	Ki [1] [µM]
NO.O=C(O)C(C[C@@H](O)[C@@H](O)[C@H](O)C(=O)NO)C(=O)O	2290	162										
O=C(NO)[C@@H](O)[C@H](O)[C@H](O)CO	5540		10000									
O=C(O)C(CCCCN(O)C(=O)COP(=O)(O)O)C(=O)O				257	0.05	0.04	0.004	0.008	inactive	inactive	inactive	
O=C(NO)[C@@H](O)[C@H](O)[C@H](O)COP(=O)(O)O		0.08										0.23
O=C(CO)N(O)CCCCOP(=O)(O)O				> 1000	0.76	1.2	0.175	0.08				
O=C(COP(=O)(O)O)N(O)CCCCOP(=O)(O)O									inactive	inactive	inactive	
O=C(O)C(CC(=O)N(O)CCCCOP(=O)(O)O)C(=O)O				500	2300	250	500	1500	inactive	inactive	inactive	
